The source of these data is ChEMBL document CHEMBL1152376, “N-[(Dihydroxyphenyl)acyl]serotonins as potent inhibitors of tyrosinase from mouse and human melanoma cells” (Bioorg Med Chem Lett, 2009).

Activity calls are given as the source filed them. The rule behind the calls is not given here.

Data set [1] is described as follows: Cytotoxicity against mouse B16 cells assessed as cell viability at 20 uM after 2 days by tetrazolium reduction assay. Type of data set: cell-based. Conditions: read-out: Activity. An outline of the steps:
(§1)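 B16 cells seeded at 1.5 × 10⁴ per well, cultured 1 day, then given compound in ethanol (stock 0–10 mM) and incubated 2 days. Medium aspirated and viability measured with a tetrazolium reagent. Values are means of 8 or 9 wells, with Student's t-test against control.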

In data set [2] the test system is B16. The experiment in a line: Cytotoxicity against mouse B16 cells assessed as cell viability at 10 to 30 uM after 2 days by tetrazolium reduction assay. The format is cell-based. Particulars: b16, 48 h. A digest of the protocol: as §1
Data set [3] relates to B16. Description: Antimelanogenic activity in mouse B16 cells assessed as inhibition of extracellular melanin formation after 2 days. Conditions: B16, 48 h.
In data set [4] the test system is B16. The experiment in a line: Cytotoxicity against mouse B16 cells assessed as cell viability at < 30 uM after 2 days by tetrazolium reduction assay. Type of data set: cell-based. Conditions: b16, 48 h. An outline of the steps:
as §1

Data set [5] has as its target T1, Tyrosinase (Mus musculus, UniProt P11344).
T1 sequence (P11344 whole entry): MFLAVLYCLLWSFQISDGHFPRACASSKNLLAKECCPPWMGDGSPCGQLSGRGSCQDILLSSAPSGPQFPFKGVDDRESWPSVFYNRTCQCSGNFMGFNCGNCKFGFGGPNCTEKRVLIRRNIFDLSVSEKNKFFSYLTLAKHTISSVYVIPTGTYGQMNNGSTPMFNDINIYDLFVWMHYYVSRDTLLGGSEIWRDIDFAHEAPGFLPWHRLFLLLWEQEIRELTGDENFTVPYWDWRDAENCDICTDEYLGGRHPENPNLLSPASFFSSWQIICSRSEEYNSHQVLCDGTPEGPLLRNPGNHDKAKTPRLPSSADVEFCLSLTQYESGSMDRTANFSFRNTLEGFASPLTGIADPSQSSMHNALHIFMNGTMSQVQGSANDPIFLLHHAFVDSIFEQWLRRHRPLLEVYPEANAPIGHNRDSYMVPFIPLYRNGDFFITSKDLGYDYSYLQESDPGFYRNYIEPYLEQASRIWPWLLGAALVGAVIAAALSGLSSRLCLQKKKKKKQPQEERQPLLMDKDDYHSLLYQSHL
The experiment in a line: Inhibition of catecholase activity of tyrosinase in mouse B16 cells assessed as dopachrome formation. The format is cell-based.

Data set [6] has as its target T1, Tyrosinase. The experiment in a line: Apparent noncompetitive inhibition of catecholase activity of tyrosinase in mouse B16 cells by Lineweaver-Burke plot analysis. Type of data set: cell-based. Conditions: read-out: Ki(app). An outline of the steps: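 Tyrosinase extracted from B16 cells (DMEM, 15% FBS) was assayed with L-DOPA in 50 mM phosphate buffer pH 6.8 at 37 °C. Dopachrome formation over 5 min was read at 475 nm (ε = 3700 M⁻¹ cm⁻¹). Inhibitor was tested at several fixed levels (e.g. 0–70 µM), L-DOPA was varied, Lineweaver–Burk lines were fitted by least squares, and apparent Ki was derived.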

The test system of data set [7] is B16. Description: Antimelanogenic activity in mouse B16 cells assessed as inhibition of intracellular melanin accumulation at 2 to 40 uM after 2 days. Type of data set: functional, cell-based. An outline of the steps: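 B16 cells grown in DMEM with 15% FBS, seeded at 7.5 × 10⁴ cells per well, cultured 1 day, then given compound in ethanol and incubated 2 days. Cells scraped, washed with PBS and sonicated in 0.2 ml 1 N NaOH. Intracellular melanin read as homogenate absorbance at 415 nm, expressed as % control.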

Data set [8] is described as follows: Cytotoxicity against human HMVII cells assessed as cell viability at 40 uM after 2 days by tetrazolium reduction assay. The format is cell-based. Conditions: hmv-2, 48 h. An outline of the steps:
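HMV-II cells given compound in ethanol and incubated 2 days, then viability measured by tetrazolium reduction. Values are % control, mean ± SEM (n = 3–4) from a representative repeated experiment.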

The subject of data set [9] is B16. Description: Ratio of IC50 of drug to IC50 of kojic acid for antimelanogenic activity in mouse B16 cells. The format is functional. An outline of the steps:
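B16 cells (1.5 × 10⁴ per well) were cultured 1 day, given compound in ethanol (stock 0–10 mM), and incubated 2 days. Medium darkening from extracellular melanin was read at 415 nm and IC50 derived.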

Data set [10] can be described thus: Antimelanogenic activity in human HMVII cells assessed as inhibition of intracellular melanin accumulation at 20 to 40 uM after 2 days. Type of data set: functional, HMV-2.
A short description of data set [11]: Cytotoxicity against mouse B16 cells assessed as cell viability at 200 uM after 2 days by tetrazolium reduction assay. Type of data set: cell-based. Particulars: read-out: Activity. An outline of the steps:
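B16 mouse melanoma cells in DMEM with 15% FBS, seeded at 1.5 × 10⁴ cells per well and cultured 1 day. Compound then added in ethanol and incubated 2 days. Medium aspirated and viability read with a tetrazolium reagent. Means of 8 or 9 wells, Student's t-test versus control.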

Data set [12] concerns the target T2, Tyrosinase (Mus musculus) (UniProt P11344).
T2 sequence (whole entry): T1 sequence (P11344 whole entry)
Description: Inhibition of catecholase activity of tyrosinase in mouse B16 cells assessed as residual activity at […] preincubated for 5 to 30 mins in absence of L-DOPA substrate. Type of data set: cell-based. An outline of the steps:
(§2)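 Enzyme was preincubated with inhibitor (added in ethanol as a 20 mM stock) in 50 mM phosphate buffer pH 6.8, with or without 0.125 mM L-DOPA, at 37 °C for 5, 10, 20 or 30 min. Buffer containing 5.3 mM L-DOPA was then added and dopachrome read at 475 nm. Control (=100) was 31 min preincubation without inhibitor; mean ± sd, n = 3.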

Data set [13] deals with T2, Tyrosinase (Mus musculus). Description: Inhibition of catecholase activity of tyrosinase in mouse B16 cells assessed as residual activity at […] measured after preincubation presence of L-DOPA substrate. Conditions: TDE = time-dependent effect. The format is cell-based. An outline of the steps:
as §2

For `O=C(NCCc1c[nH]c2ccccc12)c1ccccc1`, the viability at 48 h, 20 µM in data set [1] was determined as 85%. Also, the Activity result in data set [2] is recorded as “Toxic”.
For orientation: IC50 means the concentration at which inhibition is half-maximal. As to `COc1cc(/C=C/C(=O)NCCc2c[nH]c3ccc(O)cc23)ccc1O` [N-FERULOYL SEROTONIN], the values for the IC50 in [3] and in [5] were 23 µM and 216 µM, respectively. The Activity entry in data set [4] is “Non-toxic”. The viability at 48 h, 20 µM in [1] is 100%.
Consider `O=C(NCCc1ccc(O)cc1)c1ccc(O)c(O)c1`, for which the viability at 48 h, 20 µM in data set [1] stood at 88%. Further, in data set [2], the Activity entry is listed as “Toxic”.
In the case of `O=C(NCCc1c[nH]c2ccc(O)cc12)c1ccc(O)c(O)c1`, the Ki in data set [6] worked out at 64 µM. The IC50 in data set [3] worked out at 3 µM; in data set [5], 73 µM. Besides, the outcome in data set [7] was inactive. Further, the results for the Activity result in data set [4] and in [8] were “Non-toxic” and “Toxic”, respectively. In [1], the viability at 48 h, 20 µM amounted to 99%. Further, the “Ratio IC50” value in data set [9] amounted to 40. Besides, the “inhibition (INH)” value in data set [10] is on record as 20%.
In the case of `O=c1cc(CO)occ1O` [KOJIC ACID], in data set [3], the IC50 came to 111 µM. The viability at 48 h, 200 µM in data set [11] was found to be 99%.
`COc1cc(C(=O)NCCc2c[nH]c3ccc(O)cc23)ccc1O`: the IC50 in data set [3] is greater than 30 µM; in [5], 211 µM. In addition, the Activity entry in [4] was “Non-toxic”. Moreover, in data set [1], the viability at 48 h, 20 µM amounted to 93%.
The matching figures for `O=C(NCCc1c[nH]c2ccc(O)cc12)c1ccc(O)cc1O`: 15 µM, 42 µM, “Non-toxic” and 101%.
Regarding `O=C(NCCc1c[nH]c2ccccc12)c1ccc(O)cc1`, in data set [3], the IC50 was greater than 30 µM. Further, the viability at 48 h, 20 µM in [1] worked out at 94%.
On to `NC(=O)c1ccc(O)c(O)c1` [PROTOCATECHUAMIDE], for which, in [6] (in the assay text read “Competitive” for “Apparent noncompetitive”), the Ki was found to be 3700 µM.
With `O=C(NCCc1c[nH]c2ccccc12)c1ccc(O)c(O)c1`, in [1], the viability at 48 h, 20 µM worked out at 69%. In addition, the Activity result in data set [2] is listed as “Toxic”.
With `CC(=O)NCCc1c[nH]c2ccc(O)cc12` [ACETYLSEROTONIN], the Ki in data set [6] stood at 240 µM. In addition, the IC50 in [3] was greater than 30 µM; in data set [5] it was 311 µM. In addition, the viability at 48 h, 20 µM in [1] came out at 93%. Also, the result in [12] was Active. In [13], the Activity entry was “tde”.
Take `O=C(NCCc1c[nH]c2ccc(O)cc12)c1ccccc1`: the IC50 in [3] is greater than 30 µM; in data set [5], 333 µM. Also, in data set [1], the viability at 48 h, 20 µM was 96%.
Regarding `COc1ccc2[nH]cc(CCNC(=O)/C=C/c3ccc(O)c(O)c3)c2c1`, in [1], the viability at 48 h, 20 µM turned out to be 41%. Moreover, the Activity entry in [2] is on record as “Toxic”.
With `NCCc1c[nH]c2ccc(O)cc12` [SEROTONIN], the 50% inhibitory concentration (IC50) is greater than 30 µM in data set [3] and 550 µM in data set [5]. In addition, the viability at 48 h, 20 µM in data set [1] came out at 101%.
For the compound `O=C(NCCc1c[nH]c2ccc(O)cc12)c1ccc(O)cc1`, the figures for the IC50 in data set [3] and in [5] were greater than 30 µM and 233 µM, respectively. In addition, in data set [1], the viability at 48 h, 20 µM was 100%.
Take `O=C(/C=C/c1ccc(O)c(O)c1)NCCc1ccc(O)cc1`: the viability at 48 h, 20 µM in data set [1] was determined as 84%. Moreover, in data set [2], the Activity entry was “Toxic”.
Regarding `Oc1ccc2[nH]ccc2c1`, the IC50 stood at 13 µM in [3] and 68 µM in data set [5]. Besides, in data set [1], the viability at 48 h, 20 µM was 100%.
`O=C(/C=C/c1ccc(O)c(O)c1)NCCc1c[nH]c2ccc(O)cc12` [N-CAFFEOYLSEROTONIN]: the figures for the IC50 in data set [3] and in data set [5] were 15 µM and 28 µM, respectively. For the same compound, the Activity result in data set [4] was “Non-toxic”. The viability at 48 h, 20 µM in data set [1] turned out to be 99%.
`O=C(/C=C/c1ccc(O)c(O)c1)NCCc1c[nH]c2ccccc12`: the viability at 48 h, 20 µM in [1] came out at 54%. Further, the Activity entry in data set [2] was “Toxic”.
With `COc1cc(/C=C/C(=O)NCCc2c[nH]c3ccccc23)ccc1O`, in data set [3], the IC50 was greater than 30 µM. In addition, the viability at 48 h, 20 µM in data set [1] is 102%.
